Each compound was assayed on HL-60 (assay: Growth inhibition of human HL60 cells after 3 days by trypan blue method).
Type: functional
Procedure, shortened: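 HL-60 cells grown in RPMI-1640 with 10% heat-inactivated FBS, 1 mM L-glutamine, penicillin/streptomycin. Log-phase cells seeded at 1 × 10⁵ cells/mL and exposed to a range of concentrations for 3 days, in triplicate. Total cells counted on a hemocytometer, with trypan blue marking nonviable cells. Growth inhibition taken relative to untreated control; IG₅₀ from regression of concentration-response data; mean ± SE of three independent experiments.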

For `CC1(C)CC[C@]2(C(=O)O)CC[C@]3(C)C(=CC[C@@H]4[C@@]5(C)CCC(=O)C(C)(C)[C@@H]5[C@H](O)C[C@]43C)[C@@H]2C1`, which IG50 is on record?
The IG50 was 14.2 µM.

For `CC1(C)CC[C@]2(C(=O)O)CC[C@]3(C)C(=CC[C@@H]4[C@@]5(C)CCC(=O)C(C)(C)[C@@H]5CC[C@]43C)[C@@H]2[C@@H]1O`, which IG50 is on record?
The IG50 was 41 µM.

How did the IG50 turn out when `CC1(C)CC[C@]2(C(=O)O)CC[C@]3(C)C(=CC(=O)[C@@H]4[C@@]5(C)CC[C@H](O)C(C)(C)[C@@H]5[C@H](O)C[C@]43C)[C@@H]2C1` was run?
The IG50 was 99.4 µM.

With `CC1(C)CC[C@]23CC[C@]4(C)[C@@H](C(=O)C[C@@H]5[C@@]6(C)CC[C@H](O)C(C)(C)[C@@H]6CC[C@]54C)[C@@H]2[C@H]1OC3=O` as the compound, how does the IG50 read?
Its IG50 is 51.2 µM.

How did the IG50 turn out when `CC1(C)CC[C@@]23CC[C@]4(C)[C@@](OC2=O)([C@@H]3C1)[C@H]1O[C@H]1[C@@H]1[C@@]2(C)CCC(=O)C(C)(C)[C@@H]2[C@H](O)C[C@]14C` was run?
Its IG50 is 41.8 µM.

`CC1(C)CC[C@@]23CC[C@]4(C)[C@@](OC2=O)([C@@H]3C1)[C@H]1O[C@H]1[C@@H]1[C@@]2(C)CC[C@H](O)C(C)(C)[C@@H]2[C@H](O)C[C@]14C` was tested. Which IG50 did it give?
The IG50 was 27.5 µM.

Which IG50 does the source give for `CC1(C)CC[C@]2(C(=O)O)CC[C@]3(C)C(=CC[C@@H]4[C@@]5(C)CC[C@H](O)C(C)(C)[C@@H]5CC[C@]43C)[C@@H]2C1` [OLEANOLIC_ACID] here?
Its IG50 is 8.9 µM.

With `CC1(C)CC[C@]2(C(=O)O)CC[C@]3(C)C(=CC[C@@H]4[C@@]5(C)CC[C@H](O)C(C)(C)[C@@H]5CC[C@]43C)[C@@H]2[C@@H]1O` [SIARESINOLIC ACID] as the compound, how does the IG50 read?
The IG50 was 29 µM.

Which IG50 does the source give for `CC1(C)CC[C@]2(C(=O)O)CC[C@]3(C)C(=CC[C@@H]4[C@@]5(C)CC[C@H](O)C(C)(C)[C@@H]5[C@H](O)C[C@]43C)[C@@H]2C1` [SUMARESINOLIC ACID] here?
Its IG50 is 30.2 µM.

These compounds were tested on HL-60 (assay: Induction of cell differentiation of human HL60 cells after 3 days by NBT reduction method).
Type: functional
Set-up: concentration or dose not given beside the values
Procedure, shortened: (§1)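 HL-60 cells in RPMI-1640 with 10% heat-inactivated FBS, seeded at 1 × 10⁵ cells/mL in log phase and treated 3 days at nontoxic concentrations. Differentiation scored by NBT reduction as percentage of NBT-positive cells among 200 counted; mean ± SE of three independent experiments.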

`CC1(C)CC[C@]2(C(=O)O)CC[C@]3(C)C(=CC[C@@H]4[C@@]5(C)CCC(=O)C(C)(C)[C@@H]5[C@H](O)C[C@]43C)[C@@H]2C1` was tested. Which Activity did it give?
The Activity was under 10%.

For `CC1(C)CC[C@]2(C(=O)O)CC[C@]3(C)C(=CC[C@@H]4[C@@]5(C)CCC(=O)C(C)(C)[C@@H]5CC[C@]43C)[C@@H]2[C@@H]1O`, which Activity is on record?
Its Activity is under 10%.

For `CC1(C)CC[C@]23CC[C@]4(C)[C@@H](C(=O)C[C@@H]5[C@@]6(C)CC[C@H](O)C(C)(C)[C@@H]6CC[C@]54C)[C@@H]2[C@H]1OC3=O`, which Activity is on record?
The Activity was under 10%.

For `CC1(C)CC[C@@]23CC[C@]4(C)[C@@](OC2=O)([C@@H]3C1)[C@H]1O[C@H]1[C@@H]1[C@@]2(C)CCC(=O)C(C)(C)[C@@H]2[C@H](O)C[C@]14C`, which Activity is on record?
Its Activity is under 10%.

For `CC1(C)CC[C@@]23CC[C@]4(C)[C@@](OC2=O)([C@@H]3C1)[C@H]1O[C@H]1[C@@H]1[C@@]2(C)CC[C@H](O)C(C)(C)[C@@H]2[C@H](O)C[C@]14C`, which Activity is on record?
The Activity was under 10%.

With `CC1(C)CC[C@]2(C(=O)O)CC[C@]3(C)C(=CC[C@@H]4[C@@]5(C)CC[C@H](O)C(C)(C)[C@@H]5CC[C@]43C)[C@@H]2C1` [OLEANOLIC_ACID] as the compound, how does the Activity read?
The Activity was under 10%.

With `CC1(C)CC[C@]2(C(=O)O)CC[C@]3(C)C(=CC[C@@H]4[C@@]5(C)CC[C@H](O)C(C)(C)[C@@H]5CC[C@]43C)[C@@H]2[C@@H]1O` [SIARESINOLIC ACID] as the compound, how does the Activity read?
Its Activity is under 10%.

Which Activity does the source give for `CC1(C)CC[C@]2(C(=O)O)CC[C@]3(C)C(=CC[C@@H]4[C@@]5(C)CC[C@H](O)C(C)(C)[C@@H]5[C@H](O)C[C@]43C)[C@@H]2C1` [SUMARESINOLIC ACID] here?
Its Activity is under 10%.

What follows are compounds tested on HL-60 (assay: Induction of cell differentiation of human HL60 cells at 100 uM after 3 days by NBT reduction method).
Type: functional
Procedure, shortened: as §1

For `CC1(C)CC[C@]2(C(=O)O)CC[C@]3(C)C(=CC(=O)[C@@H]4[C@@]5(C)CC[C@H](O)C(C)(C)[C@@H]5[C@H](O)C[C@]43C)[C@@H]2C1`, which Activity is on record?
The Activity was 44%.
